{"source": "ChEMBL document CHEMBL2417369", "about": "“Synthesis and evaluation of heteroaryl substituted diazaspirocycles as scaffolds to probe the ATP-binding site of protein kinases” (Bioorg Med Chem, 2013)", "key": {"[1]": {"biological_target": "T1, Calcium/calmodulin-dependent protein kinase type IV (Homo sapiens) (UniProt Q16566)", "T1 sequence (whole entry)": "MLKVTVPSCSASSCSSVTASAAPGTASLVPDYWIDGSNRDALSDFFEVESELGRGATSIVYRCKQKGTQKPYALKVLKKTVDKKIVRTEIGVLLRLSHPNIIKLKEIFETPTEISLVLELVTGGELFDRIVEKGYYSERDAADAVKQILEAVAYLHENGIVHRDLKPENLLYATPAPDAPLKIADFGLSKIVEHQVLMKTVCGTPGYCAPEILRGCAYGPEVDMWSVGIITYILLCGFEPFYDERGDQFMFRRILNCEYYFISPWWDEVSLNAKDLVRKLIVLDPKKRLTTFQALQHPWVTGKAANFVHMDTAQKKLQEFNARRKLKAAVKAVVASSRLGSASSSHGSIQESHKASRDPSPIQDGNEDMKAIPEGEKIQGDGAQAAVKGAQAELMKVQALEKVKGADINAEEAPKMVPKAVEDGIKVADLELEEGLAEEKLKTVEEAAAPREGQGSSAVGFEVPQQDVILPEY", "experiment": "Inhibition of CAMK4 (unknown origin) at 30 uM by microfluidic mobility shift assay relative to control", "summary_of_the_method": "(§1)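 Single-point screen at 30 µM test compound across a 24-kinase panel in a microfluidic assay format. ATP was set near each enzyme's Km,[ATP]. […] The pan-AGC inhibitor H-89 served as an internal control on every assay plate.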"}, "[2]": {"biological_target": "Calcium/calmodulin-dependent protein kinase type II subunit beta (Homo sapiens) (UniProt Q13554)", "sequence (Q13554 whole entry)": "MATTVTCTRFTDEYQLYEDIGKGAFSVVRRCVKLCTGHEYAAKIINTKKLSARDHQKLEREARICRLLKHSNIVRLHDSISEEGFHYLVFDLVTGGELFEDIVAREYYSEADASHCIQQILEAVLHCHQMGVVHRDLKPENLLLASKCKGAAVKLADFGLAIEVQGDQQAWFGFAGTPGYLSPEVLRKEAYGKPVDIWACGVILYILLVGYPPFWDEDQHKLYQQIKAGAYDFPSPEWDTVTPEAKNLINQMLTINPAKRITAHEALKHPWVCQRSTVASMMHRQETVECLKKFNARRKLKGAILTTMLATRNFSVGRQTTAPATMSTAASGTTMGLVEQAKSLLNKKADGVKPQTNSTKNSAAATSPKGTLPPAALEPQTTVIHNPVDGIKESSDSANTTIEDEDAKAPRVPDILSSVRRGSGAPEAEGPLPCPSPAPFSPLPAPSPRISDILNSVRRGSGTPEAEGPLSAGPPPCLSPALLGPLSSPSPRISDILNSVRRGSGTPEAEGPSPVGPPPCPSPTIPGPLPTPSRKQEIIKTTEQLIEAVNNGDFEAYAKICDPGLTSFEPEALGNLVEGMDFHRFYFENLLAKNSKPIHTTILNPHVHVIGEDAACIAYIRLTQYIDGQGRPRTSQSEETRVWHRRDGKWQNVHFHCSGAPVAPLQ", "experiment": "Inhibition of CAMK2beta (unknown origin) at 30 uM by microfluidic mobility shift assay relative to control", "summary_of_the_method": "as §1"}, "[3]": {"biological_target": "Epidermal growth factor receptor (Homo sapiens) (UniProt P00533)", "sequence (P00533 whole entry)": "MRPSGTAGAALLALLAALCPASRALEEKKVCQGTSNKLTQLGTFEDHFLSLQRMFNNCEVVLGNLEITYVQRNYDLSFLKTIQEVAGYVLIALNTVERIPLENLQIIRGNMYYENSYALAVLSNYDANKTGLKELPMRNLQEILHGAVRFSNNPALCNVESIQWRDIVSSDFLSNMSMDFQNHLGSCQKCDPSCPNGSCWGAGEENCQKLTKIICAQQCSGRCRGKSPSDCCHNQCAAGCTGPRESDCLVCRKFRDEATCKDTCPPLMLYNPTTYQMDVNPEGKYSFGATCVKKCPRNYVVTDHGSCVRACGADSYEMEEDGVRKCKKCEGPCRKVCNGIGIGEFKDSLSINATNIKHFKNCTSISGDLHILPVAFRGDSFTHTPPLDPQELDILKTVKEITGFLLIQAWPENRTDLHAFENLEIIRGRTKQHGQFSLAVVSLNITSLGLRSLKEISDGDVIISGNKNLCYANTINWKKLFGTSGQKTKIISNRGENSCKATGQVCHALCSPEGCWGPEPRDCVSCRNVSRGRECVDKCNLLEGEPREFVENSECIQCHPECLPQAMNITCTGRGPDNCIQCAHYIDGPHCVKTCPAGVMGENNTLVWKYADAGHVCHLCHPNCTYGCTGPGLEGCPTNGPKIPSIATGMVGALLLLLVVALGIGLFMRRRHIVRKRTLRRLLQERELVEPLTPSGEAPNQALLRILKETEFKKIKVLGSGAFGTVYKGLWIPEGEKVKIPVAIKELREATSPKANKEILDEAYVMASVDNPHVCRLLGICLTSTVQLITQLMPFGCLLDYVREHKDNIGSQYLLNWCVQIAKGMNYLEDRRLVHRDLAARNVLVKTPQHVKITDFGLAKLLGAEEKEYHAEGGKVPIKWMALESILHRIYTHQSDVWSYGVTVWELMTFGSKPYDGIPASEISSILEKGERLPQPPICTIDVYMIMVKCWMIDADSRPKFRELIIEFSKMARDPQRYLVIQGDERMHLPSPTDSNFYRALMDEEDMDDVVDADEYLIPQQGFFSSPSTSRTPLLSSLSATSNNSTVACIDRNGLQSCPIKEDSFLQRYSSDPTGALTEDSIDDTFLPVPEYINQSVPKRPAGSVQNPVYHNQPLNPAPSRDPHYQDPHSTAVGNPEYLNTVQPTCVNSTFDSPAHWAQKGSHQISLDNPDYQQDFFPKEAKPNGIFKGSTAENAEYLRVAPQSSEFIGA", "experiment": "Inhibition of EGFR (unknown origin) at 30 uM by microfluidic mobility shift assay relative to control", "summary_of_the_method": "as §1"}, "[4]": {"biological_target": "RAC-gamma serine/threonine-protein kinase (Homo sapiens) (UniProt Q9Y243)", "sequence (Q9Y243 whole entry)": "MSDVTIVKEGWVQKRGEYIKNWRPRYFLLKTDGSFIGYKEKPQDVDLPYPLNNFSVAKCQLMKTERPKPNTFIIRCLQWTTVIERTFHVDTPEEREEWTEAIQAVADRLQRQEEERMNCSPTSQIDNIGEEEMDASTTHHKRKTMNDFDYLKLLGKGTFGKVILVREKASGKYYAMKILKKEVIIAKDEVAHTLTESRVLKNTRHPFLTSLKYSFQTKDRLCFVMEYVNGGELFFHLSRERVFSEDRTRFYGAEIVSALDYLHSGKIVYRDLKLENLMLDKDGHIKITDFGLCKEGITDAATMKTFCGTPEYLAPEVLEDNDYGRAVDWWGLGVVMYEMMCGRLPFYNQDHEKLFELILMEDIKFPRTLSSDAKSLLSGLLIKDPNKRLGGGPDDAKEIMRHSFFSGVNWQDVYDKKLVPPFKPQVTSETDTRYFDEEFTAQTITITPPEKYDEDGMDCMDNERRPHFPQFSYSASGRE", "experiment": "Inhibition of AKT3 (unknown origin) at 30 uM by microfluidic mobility shift assay relative to control", "summary_of_the_method": "as §1"}, "[5]": {"biological_target": "Protein kinase C beta type (Homo sapiens) (UniProt P05771)", "sequence (P05771 2-671 limits assumed)": "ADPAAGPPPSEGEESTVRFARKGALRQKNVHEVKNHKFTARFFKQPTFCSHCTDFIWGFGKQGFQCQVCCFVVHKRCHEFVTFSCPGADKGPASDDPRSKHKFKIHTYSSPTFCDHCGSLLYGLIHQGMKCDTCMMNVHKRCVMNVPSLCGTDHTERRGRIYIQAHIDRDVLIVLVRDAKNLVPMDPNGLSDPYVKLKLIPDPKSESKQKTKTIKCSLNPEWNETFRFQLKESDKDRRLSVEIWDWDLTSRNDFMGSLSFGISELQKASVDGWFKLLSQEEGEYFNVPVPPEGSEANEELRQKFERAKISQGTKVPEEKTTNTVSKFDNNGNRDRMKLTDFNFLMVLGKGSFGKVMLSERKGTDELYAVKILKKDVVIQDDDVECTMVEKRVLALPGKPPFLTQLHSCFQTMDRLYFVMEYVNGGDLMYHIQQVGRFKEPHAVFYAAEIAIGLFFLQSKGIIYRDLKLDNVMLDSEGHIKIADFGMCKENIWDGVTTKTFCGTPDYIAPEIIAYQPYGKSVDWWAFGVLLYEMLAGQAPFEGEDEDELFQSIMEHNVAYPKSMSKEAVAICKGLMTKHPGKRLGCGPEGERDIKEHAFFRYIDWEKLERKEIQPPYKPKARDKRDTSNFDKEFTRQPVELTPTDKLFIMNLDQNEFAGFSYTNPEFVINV", "experiment": "Inhibition of PKCbeta-2 (unknown origin) at 30 uM by microfluidic mobility shift assay relative to control", "summary_of_the_method": "as §1"}, "[6]": {"biological_target": "Protein kinase C eta type (Homo sapiens) (UniProt P24723)", "sequence (P24723 whole entry)": "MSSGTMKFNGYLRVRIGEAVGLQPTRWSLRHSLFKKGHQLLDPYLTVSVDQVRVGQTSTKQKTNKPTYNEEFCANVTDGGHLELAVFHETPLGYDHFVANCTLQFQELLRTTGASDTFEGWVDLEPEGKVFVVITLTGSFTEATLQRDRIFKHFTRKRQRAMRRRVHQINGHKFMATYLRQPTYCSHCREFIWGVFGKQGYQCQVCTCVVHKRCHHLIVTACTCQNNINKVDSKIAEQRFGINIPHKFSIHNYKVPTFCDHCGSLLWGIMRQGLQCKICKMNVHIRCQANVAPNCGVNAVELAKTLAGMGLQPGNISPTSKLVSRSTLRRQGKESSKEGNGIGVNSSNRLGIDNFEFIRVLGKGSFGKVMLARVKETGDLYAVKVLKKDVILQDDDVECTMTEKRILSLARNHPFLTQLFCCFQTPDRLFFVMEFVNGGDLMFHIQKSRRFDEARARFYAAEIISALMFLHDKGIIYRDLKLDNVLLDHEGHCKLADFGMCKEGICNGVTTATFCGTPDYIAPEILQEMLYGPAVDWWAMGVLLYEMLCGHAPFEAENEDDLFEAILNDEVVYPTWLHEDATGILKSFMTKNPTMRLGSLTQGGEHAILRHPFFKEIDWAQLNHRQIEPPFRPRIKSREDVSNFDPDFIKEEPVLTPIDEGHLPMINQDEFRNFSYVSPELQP", "experiment": "Inhibition of PKCeta (unknown origin) at 30 uM by microfluidic mobility shift assay relative to control", "summary_of_the_method": "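Single-point screen against a 24-kinase panel in a commercial microfluidic assay format. Compounds were tested at 30 µM, with ATP at approximately the Km,[ATP] of each enzyme. H-89 was included on each assay plate as an internal control.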"}, "[7]": {"biological_target": "Tyrosine-protein kinase HCK (Homo sapiens) (UniProt P08631)", "sequence (P08631 2-526 limits assumed)": "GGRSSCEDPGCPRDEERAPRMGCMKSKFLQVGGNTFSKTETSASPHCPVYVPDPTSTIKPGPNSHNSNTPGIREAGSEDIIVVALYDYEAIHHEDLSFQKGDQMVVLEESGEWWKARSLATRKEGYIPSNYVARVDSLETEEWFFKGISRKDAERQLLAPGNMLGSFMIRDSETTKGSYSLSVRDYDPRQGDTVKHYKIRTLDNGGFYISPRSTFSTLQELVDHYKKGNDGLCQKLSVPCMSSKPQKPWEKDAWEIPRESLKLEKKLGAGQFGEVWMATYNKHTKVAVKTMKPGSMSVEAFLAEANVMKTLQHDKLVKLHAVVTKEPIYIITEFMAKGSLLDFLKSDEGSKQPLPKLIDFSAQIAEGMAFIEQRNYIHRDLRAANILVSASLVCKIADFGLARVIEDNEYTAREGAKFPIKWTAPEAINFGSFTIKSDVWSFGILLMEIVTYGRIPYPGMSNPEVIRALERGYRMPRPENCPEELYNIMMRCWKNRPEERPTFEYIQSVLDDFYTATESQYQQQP", "experiment": "Inhibition of HCK (unknown origin) at 30 uM by microfluidic mobility shift assay relative to control", "summary_of_the_method": "as §1"}, "[8]": {"biological_target": "Protein kinase C delta type (Homo sapiens) (UniProt Q05655)", "sequence (Q05655 whole entry, looked up)": "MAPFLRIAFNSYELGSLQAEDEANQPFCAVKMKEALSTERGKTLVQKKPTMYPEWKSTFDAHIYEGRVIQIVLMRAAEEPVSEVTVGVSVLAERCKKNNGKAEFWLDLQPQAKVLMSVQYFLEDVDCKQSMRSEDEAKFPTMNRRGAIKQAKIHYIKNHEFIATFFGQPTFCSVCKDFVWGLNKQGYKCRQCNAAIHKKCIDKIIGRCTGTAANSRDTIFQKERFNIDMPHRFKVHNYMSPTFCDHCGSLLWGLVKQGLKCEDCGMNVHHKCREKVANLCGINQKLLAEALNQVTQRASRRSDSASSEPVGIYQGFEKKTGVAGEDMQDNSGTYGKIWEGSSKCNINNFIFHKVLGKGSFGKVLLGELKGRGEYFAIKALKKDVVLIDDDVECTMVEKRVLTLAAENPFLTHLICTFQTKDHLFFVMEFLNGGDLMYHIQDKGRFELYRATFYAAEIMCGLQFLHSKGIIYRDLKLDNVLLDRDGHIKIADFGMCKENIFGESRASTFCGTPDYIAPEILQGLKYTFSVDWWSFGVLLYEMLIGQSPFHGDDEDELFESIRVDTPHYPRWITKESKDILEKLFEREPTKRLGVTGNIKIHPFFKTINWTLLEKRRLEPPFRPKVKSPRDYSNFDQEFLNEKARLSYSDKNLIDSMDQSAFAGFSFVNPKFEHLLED", "experiment": "Inhibition of PKCdelta (unknown origin) at 30 uM by microfluidic mobility shift assay relative to control", "summary_of_the_method": "as §1"}, "[9]": {"biological_target": "T2, Inhibitor of nuclear factor kappa-B kinase subunit beta (Homo sapiens) (UniProt O14920)", "T2 sequence (whole entry)": "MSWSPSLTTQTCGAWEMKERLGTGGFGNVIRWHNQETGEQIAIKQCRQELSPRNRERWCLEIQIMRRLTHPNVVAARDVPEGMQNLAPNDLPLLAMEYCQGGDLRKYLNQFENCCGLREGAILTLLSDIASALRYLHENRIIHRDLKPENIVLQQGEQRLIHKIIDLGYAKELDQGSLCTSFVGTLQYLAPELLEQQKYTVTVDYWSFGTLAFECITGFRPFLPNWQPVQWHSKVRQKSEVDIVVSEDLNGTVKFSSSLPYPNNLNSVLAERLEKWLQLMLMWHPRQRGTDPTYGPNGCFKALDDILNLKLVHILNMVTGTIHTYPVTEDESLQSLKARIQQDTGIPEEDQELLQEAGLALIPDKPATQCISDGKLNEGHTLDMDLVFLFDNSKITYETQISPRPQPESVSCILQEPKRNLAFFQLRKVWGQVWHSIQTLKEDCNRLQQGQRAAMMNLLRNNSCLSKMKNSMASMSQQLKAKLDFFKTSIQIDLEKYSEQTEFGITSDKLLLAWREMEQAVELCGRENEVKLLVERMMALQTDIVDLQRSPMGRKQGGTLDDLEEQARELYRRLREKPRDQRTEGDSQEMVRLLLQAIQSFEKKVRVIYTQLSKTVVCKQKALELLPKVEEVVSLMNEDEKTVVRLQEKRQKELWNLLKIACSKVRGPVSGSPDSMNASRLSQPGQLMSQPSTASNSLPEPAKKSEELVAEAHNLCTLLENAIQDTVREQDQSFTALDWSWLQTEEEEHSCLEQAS", "experiment": "Inhibition of IKKbeta (unknown origin) at 30 uM by microfluidic mobility shift assay relative to control", "summary_of_the_method": "as §1"}, "[10]": {"biological_target": "AMP-activated protein kinase, AMPK (Homo sapiens) (UniProt P54646+O43741+P54619+Q9UGJ0+Q9Y478+Q13131+Q9UGI9)", "experiment": "Inhibition of AMPK (unknown origin) at 30 uM by microfluidic mobility shift assay relative to control", "assay_type": "protein-complex assay", "summary_of_the_method": "as §1"}, "[11]": {"system": "Tyrosine-protein kinase ABL1 (Homo sapiens), P00519 [T315I]", "experiment": "Inhibition of ABL T315I mutant (unknown origin) at 30 uM by microfluidic mobility shift assay relative to control", "assay_type": "protein assay", "summary_of_the_method": "as §1"}}, "data": [{"molecule": "c1ccc(C2CCNC3(CCN(c4ncnc5[nH]cnc45)CC3)C2)cc1", "note": "(racemic)", "values": [{"measurement": "inhibition", "setting": "[1]", "value": 18, "unit": "%"}, {"measurement": "inhibition", "setting": "[2]", "value": 32, "unit": "%"}, {"measurement": "inhibition", "setting": "[3]", "value": 10, "unit": "%"}, {"measurement": "inhibition", "setting": "[4]", "value": 96, "unit": "%"}, {"measurement": "inhibition", "setting": "[5]", "value": 36, "unit": "%"}, {"measurement": "inhibition", "setting": "[6]", "value": 61, "unit": "%"}, {"measurement": "inhibition", "setting": "[7]", "value": 41, "unit": "%"}, {"measurement": "inhibition", "setting": "[8]", "value": 79, "unit": "%"}, {"measurement": "inhibition", "setting": "[9]", "value": 100, "unit": "%"}, {"measurement": "inhibition", "setting": "[10]", "value": 66, "unit": "%"}, {"measurement": "inhibition", "setting": "[11]", "value": 14, "unit": "%"}]}, {"molecule": "c1ccc(CC2CCC3(CCN(c4ncnc5[nH]cnc45)CC3)NC2)cc1", "note": "(racemic)", "values": [{"measurement": "inhibition", "setting": "[1]", "value": 18, "unit": "%"}, {"measurement": "inhibition", "setting": "[2]", "value": 17, "unit": "%"}, {"measurement": "inhibition", "setting": "[3]", "value": 8, "unit": "%"}, {"measurement": "inhibition", "setting": "[4]", "value": 69, "unit": "%"}, {"measurement": "inhibition", "setting": "[5]", "value": 13, "unit": "%"}, {"measurement": "inhibition", "setting": "[6]", "value": 35, "unit": "%"}, {"measurement": "inhibition", "setting": "[7]", "value": 15, "unit": "%"}, {"measurement": "inhibition", "setting": "[8]", "value": 27, "unit": "%"}, {"measurement": "inhibition", "setting": "[9]", "value": 83, "unit": "%"}, {"measurement": "inhibition", "setting": "[10]", "value": 70, "unit": "%"}, {"measurement": "inhibition", "setting": "[11]", "value": 16, "unit": "%"}]}, {"molecule": "c1ccc(CC2CCNC3(CCN(c4ncnc5[nH]cnc45)CC3)C2)cc1", "note": "(racemic)", "values": [{"measurement": "inhibition", "setting": "[1]", "value": 14, "unit": "%"}, {"measurement": "inhibition", "setting": "[2]", "value": 29, "unit": "%"}, {"measurement": "inhibition", "setting": "[3]", "value": 3, "unit": "%"}, {"measurement": "inhibition", "setting": "[4]", "value": 101, "unit": "%"}, {"measurement": "inhibition", "setting": "[5]", "value": 60, "unit": "%"}, {"measurement": "inhibition", "setting": "[6]", "value": 71, "unit": "%"}, {"measurement": "inhibition", "setting": "[7]", "value": 22, "unit": "%"}, {"measurement": "inhibition", "setting": "[8]", "value": 75, "unit": "%"}, {"measurement": "inhibition", "setting": "[9]", "value": 95, "unit": "%"}, {"measurement": "inhibition", "setting": "[10]", "value": 78, "unit": "%"}, {"measurement": "inhibition", "setting": "[11]", "value": 17, "unit": "%"}]}]}
